Published values from different studies.
Compare with care: the assays were run in different laboratories. pKi: −log10 of the molar value.
PPO3: PPO3 (Agaricus bisporus, UniProt C7FF04)
OPRK1: Kappa-type opioid receptor (OPRK1, Homo sapiens, UniProt P41145)
HTR2A: 5-hydroxytryptamine receptor 2A (HTR2A, Homo sapiens, UniProt P28223)
SIGMAR1: Sigma non-opioid intracellular receptor 1 (SIGMAR1, Homo sapiens, UniProt Q99720)
SPHK1: Sphingosine kinase 1 (SPHK1, Homo sapiens, UniProt Q9NYA1)
SLC10A1: Hepatic sodium/bile acid cotransporter (SLC10A1, Homo sapiens, UniProt Q14973)

Structure (SMILES) | target | test | conditions | pKi
COc1ccc(N=Nc2c(N)nc(N)nc2Cl)cc1 | PPO3 | enzyme activity, inhibitor |  | 5.15
CCOC(=O)[C@@]12C[C@@H]1[C@@H](n1cnc3c(NC)nc(C#Cc4ccc(Cl)s4)cc31)[C@H](O)[C@@H]2O | OPRK1 | cell-free assay |  | < 5.00
Cc1nc2n(c(=O)c1CCNCCc1c[nH]c3ccccc13)CCCC2 | HTR2A | ligand displacement, radioligand | cell membranes | < 5.00
COc1ccc2c(ccn2CCCCN2CCc3cc(OC)c(OC)cc3C2)c1 | SIGMAR1 | ligand displacement, radioligand | cell membranes | 6.35
CNc1nc(C#Cc2ccc(Cl)s2)nc2c1ncn2[C@H]1[C@H](O)[C@H](O)[C@]2(C(=O)OC(C)C)C[C@H]12 | OPRK1 | cell-free assay |  | < 5.00
CC(=O)Nc1ccc(N=Nc2c(N)nc(N)nc2N)cc1 | PPO3 | enzyme activity, inhibitor |  | 5.30
N=C(N)N1CCC[C@H]1c1nc(-c2ccc(CCC3CCCCC3)c(C(F)(F)F)c2)no1 | SPHK1 | enzyme activity, inhibitor |  | 4.74
CCNc1nc(C#Cc2ccccc2)nc2c1ncn2[C@H]1[C@H](O)[C@H](O)[C@@H]2C[C@@H]21 | OPRK1 | cell-free assay |  | < 5.00
CCCc1nc2c(C)cc(-c3nc4ccccc4n3C)cc2n1Cc1ccc(-c2ccccc2C(=O)O)cc1 | SLC10A1 | transporter uptake, inhibitor |  | 4.22
Cc1nc2n(c(=O)c1CCN1CCC(C(=O)c3ccc(F)cc3)CC1)CCCC2 | HTR2A | ligand displacement, radioligand | cell membranes | 8.52
CNC(=O)[C@@]12C[C@@H]1[C@@H](n1cnc3c(NCCCO)nc(C#Cc4ccc(Cl)s4)nc31)[C@H](O)[C@@H]2O | OPRK1 | cell-free assay |  | < 5.00
CCOC(=O)[C@H](CCSC)NC(=O)c1ccc(C2CC2)c(Cc2ccc(F)cc2)n1 | Cannabinoid receptor 1 (CNR1, Homo sapiens, UniProt P21554) | ligand displacement, radioligand | cell membranes | 7.15
CCCn1nc(C(=O)N2CCCCC2)c2c1CCC(NCc1ccc(N3CCCCC3)cc1)C2 (centres unmarked) | SIGMAR1 | ligand displacement, radioligand |  | < 5.00
Cc1cccc(CN2CCCC(C(=O)NCCc3cccnc3)CC2)n1 (centres unmarked) | OPRK1 | cell-free assay |  | < 5.00
CC[C@H](C)[C@H](NC(=O)[C@H](CCC(=O)O)NC(=O)[C@H](CC(=O)O)NC(=O)CNC(=O)[C@H](CC(C)C)NC(=O)[C@H](CCCNC(=N)N)NC(=O)[C@H](CCCNC(=N)N)NC(=O)[C@H](CC(C)C)NC(=O)CNC(=O)[C@H](CCC(N)=O)NC(=O)[C@@H](NC(=O)[C@H](CCSC)NC(=O)[C@H](Cc1c[nH]c2ccccc12)NC(=O)[C@@H](NC(=O)[C@H](CCC(=O)O)NC(=O)[C@@H]1CCCN1C(=O)[C@H](CCCNC(=N)N)NC(C)=O)[C@@H](C)CC)[C@@H](C)O)C(=O)N[C@@H](CC(N)=O)C(=O)N[C@@H](C)C(=O)N[C@@H](Cc1ccc(O)cc1)C(=O)N[C@@H](Cc1ccc(O)cc1)C(=O)N[C@@H](C)C(=O)N[C@@H](CCCNC(=N)N)C(N)=O | Bcl-2-like protein 1 (BCL2L1, Homo sapiens, UniProt Q07817) | ligand displacement, FP |  | 5.62
CCCn1nc(C(=O)N2CCCCC2)c2c1CCC(N1CCc3ccccc3C1)C2 (centres unmarked) | SIGMAR1 | ligand displacement, radioligand |  | < 5.00
CCNC(=O)[C@H]1O[C@@H](n2cnc3c(N)nc(NN=CC4CCC=CO4)nc32)[C@H](O)[C@@H]1O (some centres unmarked) | Adenosine receptor A2a (ADORA2A, Homo sapiens, UniProt P29274) | ligand displacement, radioligand |  | 8.18
CNC(=O)[C@@]12C[C@@H]1[C@@H](n1cnc3c(NCc4cccc(Cl)c4)nc(C#Cc4ccc(F)cc4)nc31)[C@H](O)[C@@H]2O | OPRK1 | cell-free assay |  | < 5.00
CCCn1nc(C(=O)N2CCCCC2)c2c1CCC(N1CCN(Cc3ccc(C#N)cc3)CC1)C2 (centres unmarked) | SIGMAR1 | ligand displacement, radioligand |  | < 5.00
CCCCN1CCC(COC(=O)c2ccc(N)c(OCF)c2)CC1 | HTR2A | cell-free assay, radioligand |  | < 5.00
COc1ccccc1Oc1c(NS(=O)(=O)c2ccc(C(C)(C)C)cc2)nc(-c2ncccn2)nc1OCCO | SLC10A1 | transporter uptake, inhibitor |  | 3.84

Structure (SMILES) | target | test | conditions | pKi
COc1ccc(N=Nc2c(N)nc(N)nc2N)cc1 | PPO3 | enzyme activity, inhibitor |  | 5.12
COc1ccccc1N1CCN(CCCCNC(=O)c2cc3cc(OCCOCCOCCF)ccc3[nH]2)CC1 | SIGMAR1 | cell-free assay |  | < 5.00
CCCn1nc(C(=O)N(C)C)c2c1CCC(NCc1ccc(OC)cc1OC)C2 (centres unmarked) | SIGMAR1 | ligand displacement, radioligand |  | < 5.00
CCc1cc(Cl)c(OC)c(C(=O)NC[C@@H]2CCCN2CC)c1O | Vesicular acetylcholine transporter (SLC18A3, Homo sapiens, UniProt Q16572) | ligand displacement, radioligand |  | < 6.00
Cc1ccc(N=Nc2c(N)nc(N)nc2Cl)cc1 | PPO3 | enzyme activity, inhibitor |  | 5.23
CCCn1nc(C(=O)N2CCCCC2)c2c1CCC(NCC1CCOCC1)C2 (centres unmarked) | SIGMAR1 | ligand displacement, radioligand |  | < 5.00
CN(CCCCNC(=O)c1cc2ccccc2[nH]1)[C@@H]1Cc2cccc3[nH]c(=O)n(c23)C1 | HTR2A | ligand displacement, radioligand |  | 5.84
CCCn1nc(C(=O)N2CCCCC2)c2c1CCC(Nc1ccc(N3CCCCC3)cc1)C2 (centres unmarked) | SIGMAR1 | ligand displacement, radioligand |  | < 5.00
COc1ccc2c(ccn2CCCCN2Cc3cc(OC)c(OC)cc3C2)c1 | SIGMAR1 | ligand displacement, radioligand | cell membranes | 6.72
Cc1ccc(C(C)C)cc1NC(=O)COC(=O)/C=C/c1ccccc1O | PPO3 | enzyme activity, inhibitor |  | 5.66
CNc1nc(C#Cc2ccc(Cl)s2)nc2c1ncn2[C@@H]1O[C@H](C(=O)OC)[C@@H](O)[C@H]1O | OPRK1 | cell-free assay |  | < 5.00
O=C1NC(=O)C(c2ccccc2)(c2ccc(OCCCN3CCCCC3)cc2)N1 (centres unmarked) | Histamine H4 receptor (HRH4, Homo sapiens, UniProt Q9H3N8) | ligand displacement, radioligand | cell membranes | < 4.00
CCCc1ccc(CCc2ccc(-c3noc([C@@H]4CCCN4C(=N)N)n3)cc2C(F)(F)F)cc1 | SPHK1 | enzyme activity, inhibitor |  | 4.77
C[C@@H]1Cc2ccccc2N1C(=O)NCCCCN(C)[C@@H]1Cc2cccc3[nH]c(=O)n(c23)C1 | HTR2A | ligand displacement, radioligand |  | 5.57
O=C1c2ccccc2CCN1CCCCN1CCN(c2cccc(Cl)c2Cl)CC1 | HTR2A | ligand displacement, radioligand |  | 7.41
Cc1ccc(C(C)C)cc1NC(=O)COC(=O)c1ccc(O)cc1O | PPO3 | enzyme activity, inhibitor |  | 6.73
CCCNc1nc(C#Cc2ccc(Cl)s2)nc2c1ncn2[C@H]1[C@H](O)[C@H](O)[C@]2(C(=O)NC)C[C@H]12 | OPRK1 | cell-free assay |  | < 5.00
Cc1nc2n(c(=O)c1CCN)CCCC2 | HTR2A | ligand displacement, radioligand | cell membranes | < 5.00
CCCn1nc(C(=O)N2CCCCC2)c2c1CCC(NCCNC(=N)N)C2 (centres unmarked) | SIGMAR1 | ligand displacement, radioligand |  | < 5.00
CNC(=O)[C@@]12C[C@@H]1[C@@H](n1cnc3c(NC)nc(C#Cc4ccccc4Cl)nc31)[C@H](O)[C@@H]2O | OPRK1 | cell-free assay |  | < 5.00
